Results published in ChEMBL document CHEMBL1149397, “Trace amine-associated receptor agonists: synthesis and evaluation of thyronamines and related analogues” (J Med Chem, 2006).
Activity calls are given as the source filed them. The rule behind the calls is not given here.

What was measured:
[1] = target: Trace amine-associated receptor 1 (Mus musculus, UniProt Q923Y8); test: Activity at mouse TAAR1 by measuring cAMP accumulation in HEK293 cells; format: functional, cell-based
Summary of the method: (§1)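 HEK293 cells stably transfected with rat or mouse TAAR1, harvested and preincubated in Krebs-Ringer-HEPES with 200 µM IBMX. Then 1 h at 37 °C in KRH with 100 µM IBMX plus test compound, forskolin (10 µM) or DMSO vehicle. cAMP was measured by [³H]cAMP competitive binding after boiling, as % of forskolin control. EC₅₀ came from concentration-response curves, triplicate runs, averaged over experiments.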

[2] = target: Trace amine-associated receptor 1 (Rattus norvegicus, UniProt Q923Y9); test: Activity at rat TAAR1 by measuring cAMP accumulation in HEK293 cells; format: functional, cell-based; summary of the method: as §1
Trace amine-associated receptor 1 (Rattus norvegicus, UniProt Q923Y9), sequence (Q923Y9 whole entry): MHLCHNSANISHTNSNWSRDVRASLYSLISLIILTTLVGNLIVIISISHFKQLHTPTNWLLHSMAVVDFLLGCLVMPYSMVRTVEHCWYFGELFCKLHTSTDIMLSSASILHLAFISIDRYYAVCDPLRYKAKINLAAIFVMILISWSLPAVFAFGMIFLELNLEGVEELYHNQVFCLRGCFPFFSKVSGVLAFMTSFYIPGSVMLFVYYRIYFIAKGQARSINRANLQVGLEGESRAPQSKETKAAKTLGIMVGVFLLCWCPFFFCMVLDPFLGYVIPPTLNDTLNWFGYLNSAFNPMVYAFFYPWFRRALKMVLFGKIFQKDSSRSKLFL

[3] = tested on: Mus musculus; test: Hypothermia induction in C57BL/6J mice at 50 mg/kg, ip; format: functional, organism-based; design: dose 50 mg/kg
Summary of the method: (§2)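 Male C57BL/6J mice, about 7-10 weeks old, dosed i.p. at 2, 10, 25 or 50 mg/kg. Vehicle was 100% DMSO, or 60-65% DMSO in saline for some compounds. Rectal temperature was taken before dosing and at 30, 60, 120, 180, 240 and 1440 min, with room at 19-21 °C. Groups were 2-4 mice, analysed by two-way ANOVA with Bonferroni post hoc tests (P < 0.05).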

[4] = tested on: Mus musculus; test: Efficacy for hypothermia induction in ip dosed C57BL/6J mice; format: functional; summary of the method: as §2

Trace amine-associated receptor 1 (Mus musculus, UniProt Q923Y8), sequence (Q923Y8 whole entry): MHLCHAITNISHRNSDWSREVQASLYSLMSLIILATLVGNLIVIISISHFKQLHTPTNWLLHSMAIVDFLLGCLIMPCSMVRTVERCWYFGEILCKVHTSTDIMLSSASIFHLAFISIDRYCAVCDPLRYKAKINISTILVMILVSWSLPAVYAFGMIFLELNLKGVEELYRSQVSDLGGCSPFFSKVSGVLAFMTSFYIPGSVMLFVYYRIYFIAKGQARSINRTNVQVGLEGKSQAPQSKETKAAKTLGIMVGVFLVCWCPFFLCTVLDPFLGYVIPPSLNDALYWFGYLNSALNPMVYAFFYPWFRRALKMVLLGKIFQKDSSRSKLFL

| SMILES | EC50 [1] [nM] | EC50 [2] [nM] | Activity [3] | ED50 [4] [µmol/kg] |
| --- | --- | --- | --- | --- |
| NCCc1ccc(Oc2ccccc2)cc1 | 296 | 38 |  |  |
| Cc1cc(C)cc(COc2ccc(CCN)cc2)c1 | 98 | 137 |  |  |
| CNCCc1ccc(OCc2ccccc2)cc1 | 54 | 119 |  |  |
| CNCCc1ccc(Oc2ccc(C(F)(F)F)cc2)c(I)c1 | > 1000 | > 1000 |  |  |
| NCCc1ccc(Oc2ccc(O)c(I)c2)cc1 | > 1000 | 800 |  |  |
| NCCc1ccc(OCc2ccc(C(F)(F)F)cc2)c(I)c1 | 284 | > 1000 |  |  |
| CCCCNCCc1ccc(OCc2ccccc2)cc1 | > 1000 | > 1000 |  |  |
| NCCc1ccc(OCc2c(F)c(F)c(F)c(F)c2F)cc1 | > 1000 | > 1000 |  |  |
| NCCc1ccc(Oc2cc(I)c(O)c(I)c2)cc1 | > 1000 | > 1000 |  |  |
| Cc1cc(CCN)ccc1Oc1ccc(O)cc1 | 116 | 33 | Active |  |
| NCCc1ccc(OCc2ccc(C(F)(F)F)cc2)cc1 | 20.2 | 55 |  |  |
| NCCc1ccc(Oc2ccccc2)c(I)c1 | 35 | 2.4 | Active | 30 |
| NCCc1ccc(Oc2ccc(O)cc2)cc1 [THYRONAMINE] | 1000 |  |  |  |
| CCNCCc1ccc(OCc2ccccc2)cc1 | 71 | > 1000 |  |  |
| NCCc1cc(I)c(Oc2ccc(O)c(I)c2)c(I)c1 | > 1000 |  |  |  |
| CCCNCCc1ccc(OCc2ccccc2)cc1 | > 1000 | > 1000 |  |  |
| NCCc1cc(I)c(Oc2cc(I)c(O)c(I)c2)c(I)c1 | > 1000 |  |  |  |
| NCCc1ccc(OCC(=O)c2ccccc2)cc1 | 83 | 309 |  |  |
| CNCCc1ccc(Oc2ccc(OC)cc2)c(I)c1 | > 1000 | 107 |  |  |

| SMILES | EC50 [1] [nM] | EC50 [2] [nM] | Activity [3] | ED50 [4] [µmol/kg] |
| --- | --- | --- | --- | --- |
| NCCc1ccc(OCCCc2ccccc2)cc1 | 102 | 89 |  |  |
| NCCc1cc(I)c(Oc2ccc(O)cc2)c(I)c1 | 371 |  |  |  |
| CNCCc1ccc(OCc2ccccc2)c(I)c1 | 106 | 68 |  |  |
| OCCc1ccc(Oc2ccc(O)cc2)c(I)c1 | > 1000 | > 1000 |  |  |
| NCCc1ccc(OCc2ccc(F)cc2)cc1 | 38.5 | 72 |  |  |
| c1ccc(CNCCc2ccc(OCc3ccccc3)cc2)cc1 | > 1000 | > 1000 |  |  |
| COc1cc(COc2ccc(CCN)cc2)cc(OC)c1 | 123 | 333 |  |  |
| CNCCc1ccc(Oc2ccc(O)cc2)c(I)c1 | 221 | 18 |  |  |
| NCCc1ccc(OCc2ccccc2)c(I)c1 | 221 | 77 |  |  |
| COc1cccc(COc2ccc(CCN)cc2)c1 | 194 | 141 |  |  |
| NCCc1ccc(Oc2cc(I)c(O)c(I)c2)c(I)c1 | > 1000 | > 1000 |  |  |
| NCCc1ccc(OCCc2ccccc2)cc1 | 207 | 203 |  |  |
| NCCc1ccc(OCCCCc2ccccc2)cc1 | 80 | 43 |  |  |
| NCCc1ccc(OCc2ccccc2)cc1 | 168 | 209 |  |  |
| CNCCc1ccc(Oc2ccc(F)cc2)c(I)c1 | 32.5 | 2.7 | Active |  |
| CN(C)CCc1ccc(OCc2ccccc2)cc1 | 192 | > 1000 |  |  |
| CNCCc1ccc(OCc2ccc(C(F)(F)F)cc2)cc1 | 12 | 61 | Active |  |
| NCCc1ccc(Oc2ccc(O)c(I)c2)c(I)c1 | 1000 |  |  |  |
| NCCc1ccc(OCc2ccc([N+](=O)[O-])cc2)cc1 | 21.5 | 64 |  |  |
